# Screening data from PubChem.
# EP2 modulator – EP2 receptor (human) modulation; P43116; AID 940; 260,000 tested, 0.83% active; induction, % at 25 µM; EP2-expressing cells, cAMP HTRF FRET, PGE2 co-stimulation;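 active = compounds whose cAMP rise, as percent of the full-agonist control response, exceeds 60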;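 also: rat C6 glioma line stably carrying human EP2 under a CMV promoter; the protocol text gives 20 µM as final concentration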
# RBBP9 inh – inhibitors of human serine hydrolase RBBP9. AID 1515. 220,000 tested, 0.2% active. recombinant RBBP9, FP-Rh probe fluorescence polarization. inhibition, % at 7.94 µM. O75884;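 active = inhibition above the campaign mean of all tested compounds plus 3 SD, cut at about 14% in these data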
#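 Controls: DMSO-treated enzyme wells and wells lacking RBBP9 | Material: RBBP9 protein | Technique: Fluorescence polarization | Replication: Single well per compound, no replicates | Buffer or medium: Tris-NaCl-Pluronic buffer, pH 8.0 | Timing: 30 min compound preincubation, 45 min probe labeling, 25 °C | Read-out basis: Percent inhibition from mP, scaled between DMSO and no-protein wells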
# EP2 antag – blocks the human prostaglandin E2 receptor EP2. P43116. C6 glioma cells expressing human EP2, cAMP TR-FRET; cells stimulated with saturating PGE2. inhibition, % at 25 µM. 260,000 tested, 0.52% active. AID 1422;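 active = percent inhibition above 40 after rounding to a whole number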;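 also: rat C6 glioma host cells with rolipram phosphodiesterase inhibitor present; the protocol text gives 20 µM as final concentration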
# ABCG2 block – human ABCG2 inhibition, ABCB1 as counter-screen. 190,000 tested, 0.1% active. inhibition, % at 6.6 µM. IgMXP3 cells, JC-1 efflux, flow cytometry;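 active = inhibition above 80%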
#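 Measure – % inhibition of efflux relative to nicardipine and DMSO · Test system – ABCG2 IgMXP3 and barcoded ABCB1 CCRF-Adr cell mix · Control set – nicardipine as high control, DMSO as low control · Compound – one concentration, 6.6 µM final · Signal – flow cytometry of retained JC-1 fluorescence · Timing – 10 min exposure at 25 °C with rotation, no wash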
# ABCB1 inh – human ABCB1 inhibition, ABCG2 as counter-screen; P08183; 190,000 tested, 0.067% active; CCRF-Adr cells, JC-1 efflux, flow cytometry; inhibition, % at 6.6 µM; in the data active = inhibition above about 40%;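 also: higher value means more JC-1 retained so stronger ABCB1 efflux block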
# RBBP9 confirm – confirmation of human RBBP9 inhibitors; shares compounds with RBBP9 inh; recombinant RBBP9, FP-Rh probe fluorescence polarization; inhibition, % at 7.94 µM; 410 tested, 36% active; AID 1537;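 active = inhibition above the hit cutoff derived for the primary screen, cut at about 15% in these data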
# Numbers stand for hits; n = inactive; x = no result shown. In the library only some 1.5% were active in any assay of this set; here they are far more common.
SMILES,EP2 modulator,RBBP9 inh,EP2 antag,ABCG2 block,ABCB1 inh,RBBP9 confirm
CCN1CCCC1CN(Cc1ccccn1)Cc1cncn1CC (configuration not stated),n,x,n,x,x,x
CCOc1ccc2[nH]c(=O)c(C(c3nnnn3C(C)(C)C)N(CC)Cc3ccccc3)cc2c1 (configuration not stated),n,x,n,x,x,x
O=[N+]([O-])c1ccccc1C1Nc2cccc3cccc(c23)N1,n,32,n,n,n,27
C=C(C)CSc1nc2c(c(=O)n(C)c(=O)n2C)n1CCCc1ccccc1,n,x,n,x,x,x
CC1CCN(CCOc2ccccc2-c2ccccc2)CC1,n,n,n,n,n,x
CC(C)CC(=O)O/N=C1\C(=O)N(Cc2ccc(Cl)cc2)c2ccc([N+](=O)[O-])cc21,n,24,n,n,n,46
Oc1ccc(-c2nc3ccccc3s2)c(O)c1,n,n,n,x,x,x
CN(C)S(=O)(=O)c1cccc(NC(=S)Nc2cccc3cnccc23)c1,n,19,n,x,x,n
COc1ccc2ccccc2c1C1C(C#N)=C(N)Oc2n[nH]c(-c3cc(C)sc3C)c21 (configuration not stated),n,x,n,x,x,x
CCN(CC)c1nc2c(c(=O)[nH]c(=O)n2C)n1CC(O)COc1ccc(Cl)cc1 (configuration not stated),n,x,n,x,x,x
O=C1C=CC(=O)N1CCNc1ncc(C(F)(F)F)cc1Cl,n,33,101,n,n,31
CCCC(c1nnnn1C(C)(C)C)N(Cc1ccc(C)cc1)Cc1cc2cc(C)ccc2[nH]c1=O (configuration not stated),n,x,n,x,x,x
CCOC(=O)c1nn(-c2ccc(C)c(C)c2)c(=O)c2c(N)scc12,n,18,n,n,n,38
O=C(C1COc2ccccc2O1)N1CCCC1 (configuration not stated),n,15,n,n,n,n
Cc1cc(C(F)F)n2nc(C(=O)Nc3cccc4ccccc34)nc2n1,n,x,n,x,x,x
c1ccc2c(-c3nc(-c4ccncc4)no3)cccc2c1,n,n,n,n,n,x
Cc1cc(O)c(-c2cc(O)c(C)cc2O)cc1O,n,47,134,x,x,73
COc1ccc(OC)c(CCNC(=O)Cn2cccc2C(=O)c2ccccc2C)c1,n,15,n,n,n,n
CCOc1ccc(-c2cc(N3C(=O)Nc4ccccc4N3O)on2)cc1,n,16,n,n,n,n
CC(C)c1cc(Nc2cccc(O)c2)cc(C(C)C)c1O,x,16,n,x,x,n
CCCOc1cccc(C2C3=C(CCCC3=O)N(C)C3=C2C(=O)CCC3)c1,n,x,n,x,x,x
Oc1ccc(-c2cnns2)c(O)c1,n,41,n,n,n,56
COc1ccccc1CN(Cc1cc2cc(OC)c(OC)cc2[nH]c1=O)C(=O)c1ccco1,n,x,n,x,x,x
OCc1ccccc1O[C@@H]1O[C@H](CO)[C@@H](O)[C@H](O)[C@H]1O,n,x,n,x,x,x
CC(=O)Nc1ccc(/C=C/c2ccc3cccc([N+](=O)[O-])c3n2)cc1,n,n,n,x,x,x
SMILES,EP2 modulator,RBBP9 inh,EP2 antag,ABCG2 block,ABCB1 inh,RBBP9 confirm
CC(=O)C(=Nc1ccc(Cl)cc1Cl)NNc1cccc(Cl)c1,n,32,n,n,n,n
CCCC(c1nnnn1C1CCCC1)N(Cc1ccco1)Cc1cc2cccc(C)c2[nH]c1=O (configuration not stated),n,x,n,x,x,x
CCOC(=O)CSc1nnc(CNc2cc(Cl)ccc2Cl)o1,n,x,n,x,x,x
O=C(CN1CCC(O)(c2ccccn2)CC1)Nc1ccccc1N1CCOCC1,n,x,x,x,x,x
Cc1ccccc1NC(=O)c1sc2nc3c(c(-c4ccco4)c2c1N)CCCC3,n,15,n,n,n,n
CSc1nnc(CCCCCCCCc2nnc(SC)o2)o1,n,16,n,x,x,n
